From PubChem BioAssay
MEKK3 PB1 HTS: modulators of MEKK3-MEK5 PB1 binding, primary screen, biochemical, wildtype MEKK3, multiplex bead flow cytometry, Alexa488-MEK5. binding response (% of control), % at 10 µM. 290,000 compounds, 1.4% hits. bead-based flow cytometry, Alexa488-MEK5 binding to MEKK3; actives lie on both sides; 0 = blocked by unlabeled MEK5, 100 = vehicle;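 active means binding response more than 3 SD above or below the average of its plate-row segment, actives on both sides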;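 further: Alexa488 bead fluorescence after subtracting the streptavidin-only scavenger bead signal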
UBC13 inh: UBC13 polyubiquitin chain formation inhibitors, primary screen, biochemical, TR-FRET, uHTS | Ubiquitin-conjugating enzyme E2 N (Homo sapiens), P61088 | inhibition, % at 20 µM | 330,000 compounds, 0.47% hits; in the data active means inhibition above about 45%, passing the limit was not always enough
Target sequence (P61088 whole entry, looked up): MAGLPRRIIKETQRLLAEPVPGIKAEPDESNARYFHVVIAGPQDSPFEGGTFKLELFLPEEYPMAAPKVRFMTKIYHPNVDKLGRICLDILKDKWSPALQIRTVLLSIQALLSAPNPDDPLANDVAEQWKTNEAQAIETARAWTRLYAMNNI
MEKK2 WT-MEK5: modulators of MEK5 binding to wildtype MEKK2, primary screen, biochemical, multiplex bead flow cytometry, Alexa488-MEK5. Mitogen-activated protein kinase kinase kinase 2 (Homo sapiens), Q9Y2U5. Alexa488-MEK5 binding to MEKK2 WT; actives lie on both sides. binding response (% of control), % at 10 µM. 290,000 compounds, 1.1% hits; in the data active means binding response below about 67% or above about 130%
UCH37 DUB inh: inhibitors of human UCH37 deubiquitinase, primary screen, biochemical, Ub-AMC cleavage, fluorescence; Ubiquitin carboxyl-terminal hydrolase isozyme L5 (Homo sapiens), Q9Y5K5; purified proteasome/UCH37; inhibition, % (concentration not given with the values); 330,000 compounds, 0.33% hits;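 active means mean inhibition over replicate wells above about 20%, limit read from the data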;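 further: 0% = compound-free wells with enzyme and 100% = wells lacking proteasome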
Target sequence (Q9Y5K5 whole entry, looked up): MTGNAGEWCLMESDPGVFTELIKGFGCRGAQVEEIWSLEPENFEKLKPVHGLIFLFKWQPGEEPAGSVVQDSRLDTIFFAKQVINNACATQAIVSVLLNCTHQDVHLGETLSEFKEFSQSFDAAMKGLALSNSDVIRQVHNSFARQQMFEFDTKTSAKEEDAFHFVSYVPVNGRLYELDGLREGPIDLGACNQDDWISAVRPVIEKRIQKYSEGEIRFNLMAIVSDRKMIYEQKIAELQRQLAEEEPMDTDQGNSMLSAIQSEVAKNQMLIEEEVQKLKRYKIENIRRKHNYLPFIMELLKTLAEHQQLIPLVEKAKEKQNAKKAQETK
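Test system – human UCH37 enzyme supplied as purified proteasome complex · Incubation – 30 min preincubation with enzyme, 25 min cleavage at room temperature · Detection – AMC fluorescence from Ub-AMC cleavage, excitation 355 nm, emission 460 nm · Benchmarks – no-proteasome wells (full inhibition) and compound-free wells (no inhibition)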
MEKK2 mut-MEK5: MEK5 binding signal on mutant MEKK2 PB1, primary screen, biochemical, multiplex bead flow cytometry, Alexa488-MEK5 | AID 1530, 2009 | 290,000 compounds, 0.35% hits | percent response, % at 10 µM | Alexa488-MEK5 binding to MEKK2 mutant; in the data active means percent response above about 24%, passing the limit was not always enough
Apaf-1 inh: inhibitors of human Apaf-1 apoptosome, primary screen, biochemical, DEVD-Rh110 fluorescence, uHTS | 330,000 compounds, 0.71% hits | reconstituted apoptosome caspase-3 activity | inhibition, % at 20 µM | Apoptotic protease-activating factor 1 (Homo sapiens), O14727; active means inhibition of at least 40% at 20 µM;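 further: plate controls were DMSO wells for no effect and DEVD-CHO caspase inhibitor wells for full effect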
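Material: cell-free apoptosome with Apaf-1, procaspase-3 and caspase-9; Buffer or medium: Hepes pH 7.5 with detergent and BSA; Reagent: cytochrome c trigger plus (Z-DEVD)2-Rh110 caspase-3 substrate; Times: compound with Apaf-1, dATP, procaspase-3 30 min, then 50 min reaction, room temperature; Technique: Rh110 fluorescence intensity.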
MEKK2wt confirm: modulators of MEK5 binding to wildtype MEKK2, confirmation, biochemical, single concentration, multiplex bead flow cytometry; binding response (% of control), % at 10 µM; 5,900 compounds, 2.4% hits; shares compounds with MEKK3 PB1 HTS; Alexa488-MEK5 binding to MEKK2 WT; actives lie on both sides; in the data active means binding response below about 16% or above about 210%; inactive means in between
MEKK2mut confirm: mutant MEKK2 PB1-MEK5 binding signal retest – biochemical, single concentration, multiplex bead flow cytometry, confirmation; shares compounds with MEKK3 PB1 HTS; 5,900 compounds, 2% hits; Alexa488-MEK5 binding to MEKK2 mutant; AID 1893, 2009; percent response, % at 10 µM; in the data active means percent response mostly above about 71%, no sharp cut-off; inactive means mostly below about 38%;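 further: higher means compound restores mutant binding toward wildtype level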
MEKK3-MEK5 inh: MEKK3 wild-type PB1 binding to MEK5, inhibitors, confirmation, biochemical, bead multiplex flow cytometry, single concentration, wildtype | shares compounds with MEKK3 PB1 HTS | Alexa488-MEK5 binding to MEKK3; stronger effect = lower value | binding response (% of control), % at 10 µM | 5,900 compounds, 1.8% hits | AID 1894, 2009;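 active means binding response below 72% of control, or above a set upper limit, though filed actives all read lower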;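 further: 100% = DMSO only wells and 0% = binding blocked by excess unlabeled MEK5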
* marks the source's active call; other numbers are inactive results; [ ] = remark or other dose. This is a sample that favours compounds with a hit; in the whole collection about 3% have one here.

For CC1=C(C(=O)OC2CCCC2)C(c2coc3ccccc3c2=O)C2=C(CCCC2=O)N1 (centres undefined) the results were MEKK3 PB1 HTS 133*, UBC13 inh 0, MEKK2 WT-MEK5 117, UCH37 DUB inh 7, MEKK2 mut-MEK5 0, Apaf-1 inh 1, MEKK2wt confirm 113, MEKK2mut confirm -3 and MEKK3-MEK5 inh 87.
For Cc1cc(C)nc(NC(=NCCc2c[nH]c3ccccc23)NC(=O)Nc2ccccc2)n1 the results were MEKK3 PB1 HTS 100, UBC13 inh -7, MEKK2 WT-MEK5 93, UCH37 DUB inh 3, MEKK2 mut-MEK5 4 and Apaf-1 inh -8.
`CC(=O)N1CCc2cc(S(=O)(=O)NC(Cc3ccccc3)C(=O)NC3CCCCCC3)ccc21` (centres undefined) gave MEKK3 PB1 HTS 98, UBC13 inh 4, MEKK2 WT-MEK5 93, UCH37 DUB inh 0, MEKK2 mut-MEK5 -3 and Apaf-1 inh 10.
`COc1ccc(-c2nsc3c(N4CCCCC4)ncnc23)cc1` gave MEKK3 PB1 HTS 105, UBC13 inh 20, MEKK2 WT-MEK5 100, UCH37 DUB inh -7, MEKK2 mut-MEK5 1 and Apaf-1 inh 10.
Screening O=C(CSc1nccc(=O)[nH]1)Nc1ccccc1Sc1ccccc1 returned MEKK3 PB1 HTS 110, UBC13 inh -1, MEKK2 WT-MEK5 110, UCH37 DUB inh 6, MEKK2 mut-MEK5 -1 and Apaf-1 inh 2.
`CC(C)c1ccc(SCc2noc(C(=O)NCC3CCCO3)c2C(=O)O)cc1` (centres undefined) gave MEKK3 PB1 HTS 103, UBC13 inh 3, MEKK2 WT-MEK5 106, UCH37 DUB inh 1, MEKK2 mut-MEK5 6 and Apaf-1 inh 9.
Screening CC[n+]1c(/C=C2\Sc3ccccc3N2C)ccc2cccc(C)c21 returned MEKK3 PB1 HTS 47*[inhibitor], UCH37 DUB inh 24*, MEKK2 mut-MEK5 76*, MEKK2wt confirm 41, MEKK2mut confirm -21 and MEKK3-MEK5 inh 83.
For CCOc1ccc(C(C)=O)cc1CSc1nnc(N)s1 the results were MEKK3 PB1 HTS 108, UBC13 inh -10, MEKK2 WT-MEK5 104, UCH37 DUB inh 4, MEKK2 mut-MEK5 -3 and Apaf-1 inh 5.
Screening CCCCNC(=O)C1C2C=CC(C2)C1C(=O)O (centres undefined) returned MEKK3 PB1 HTS 149*, UBC13 inh -4, MEKK2 WT-MEK5 110, UCH37 DUB inh 3, MEKK2 mut-MEK5 0, Apaf-1 inh 8, MEKK2wt confirm 96, MEKK2mut confirm -7 and MEKK3-MEK5 inh 97.
For Cc1cccc2cc(/C=N/Nc3ccc(C(=O)O)cc3)c(Cl)nc12 the results were MEKK3 PB1 HTS 66*[inhibitor], UBC13 inh 2, MEKK2 WT-MEK5 67, MEKK2 mut-MEK5 -37, Apaf-1 inh -2, MEKK2wt confirm 74, MEKK2mut confirm -13 and MEKK3-MEK5 inh 79.
`N=c1sccn1CC(=O)Nc1ccccc1Sc1ccccc1` gave MEKK3 PB1 HTS 156*, UBC13 inh 11, MEKK2 WT-MEK5 178*, UCH37 DUB inh 0, MEKK2 mut-MEK5 45, Apaf-1 inh 6, MEKK2wt confirm 106, MEKK2mut confirm 0 and MEKK3-MEK5 inh 99.
Screening COc1ccccc1NC(=O)CSc1nnc(-c2ccc(C)cc2)o1 returned MEKK3 PB1 HTS 102, UBC13 inh -8, MEKK2 WT-MEK5 99, UCH37 DUB inh 6, MEKK2 mut-MEK5 -4 and Apaf-1 inh -2.
CCC(=O)/C=C1/Sc2ccc(OC)cc2N1CCO was read as MEKK3 PB1 HTS 107, UBC13 inh 6, MEKK2 WT-MEK5 106, UCH37 DUB inh 16, MEKK2 mut-MEK5 -10 and Apaf-1 inh -4.
O=[N+]([O-])c1ccc(C[n+]2cccc3ccccc32)cc1 was read as MEKK3 PB1 HTS 104, UBC13 inh 6, MEKK2 WT-MEK5 84, UCH37 DUB inh 2, MEKK2 mut-MEK5 98*, Apaf-1 inh -8, MEKK2wt confirm 94, MEKK2mut confirm -30 and MEKK3-MEK5 inh 96.
For COC(=O)c1cc(CSc2ncnc3sccc23)oc1C the results were MEKK3 PB1 HTS 107, UBC13 inh 3, MEKK2 WT-MEK5 107, UCH37 DUB inh 2, MEKK2 mut-MEK5 7 and Apaf-1 inh 14.
For CCOc1cc(CNCCO)cc(Br)c1OCc1ccccc1Cl the results were MEKK3 PB1 HTS 102, UBC13 inh 43, MEKK2 WT-MEK5 142*, UCH37 DUB inh 8, MEKK2 mut-MEK5 12, Apaf-1 inh 12, MEKK2wt confirm 148, MEKK2mut confirm 33 and MEKK3-MEK5 inh 104.
`O=S(=O)(NCc1ccco1)c1cccc(S(=O)(=O)N2CCOCC2)c1` gave MEKK3 PB1 HTS 2.0*[inhibitor], UBC13 inh 2, MEKK2 WT-MEK5 2.0*[inhibitor], UCH37 DUB inh 1, MEKK2 mut-MEK5 -31, Apaf-1 inh -1, MEKK2wt confirm 97, MEKK2mut confirm -3 and MEKK3-MEK5 inh 97.
COc1ccc2[nH]c3c(=O)n(N)c(C)nc3c2c1 was read as MEKK3 PB1 HTS 136*, UBC13 inh 6, MEKK2 WT-MEK5 107, UCH37 DUB inh -438, MEKK2 mut-MEK5 1, Apaf-1 inh -3, MEKK2wt confirm 104, MEKK2mut confirm 2 and MEKK3-MEK5 inh 105.
